# Test results from ChEMBL document CHEMBL4261577, “CureCuma-cationic curcuminoids with improved properties and enhanced antimicrobial photodynamic activity” (Eur J Med Chem, 2018).
# Activity calls are given as the source filed them. The calls are words filed in the database; no cut-off is given here.
# How the values were obtained:
# [1] = Drug level in 0.1 M phosphate buffer treated with curcumin at pH 7.2 at 37 degC after 30 mins by HPLC method; type: physicochemical; details: pH 7.2, 0.5 h
# [2] = n-Octanol/sorensen buffer partition coefficient, log D of compound at 50 uM at pH 7 after 10 mins by shake-flask method; type: physicochemical
# Summary of the method: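 Shake-flask at 25 °C: 50 µM photosensitizer in 10 mM Sörensen buffer pH 6.8 vigorously mixed with equal volume n-octanol for 10 min, phases separated by centrifugation; aqueous-phase absorbance before and after partitioning gives the coefficient.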
# [3] = Photodegradation of compound in water at 10 uM in presence of LED illumination at 5.6 J/cm'2 for 10 mins by UV/VIS/NIR spectrometer; type: physicochemical; details: read-out: Drug degradation
# Summary of the method: (§1)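 10 µM in water in a 1 cm quartz cuvette, illuminated at 435 nm with the bacterial-testing LED (9.4 mW/cm²); absorption spectra taken at set time intervals, chromophore band 380–460 nm followed; half-life from extrapolation.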
# [4] = Induction of reactive oxygen species formation assessed as singlet oxygen quantum yield at 2 uM measured over 20 mins by luminescence assay; type: functional; details: in the assay text read “over 50 secs” for “over 20 mins”
# Summary of the method: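 Singlet oxygen luminescence at 1270 nm from a 2 µM solution compared against TMPyP (0.5 µM) as reference, relating absorbed energy to emission; excitation at 405 nm with a tunable laser at 107, 162, 255 and 283 mW for 50 s each.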
# [5] = Stability of compound in DMSO-d6 at 10 mM incubated up to 130 degC measured after > 10 mins by NMR method; type: physicochemical; details: 10000 µM
# Summary of the method: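 1H NMR at 10 mM heated stepwise from room temperature through 40–130 °C in 10 °C steps, then cooled back to room temperature; aggregation/stability judged from aromatic-region shifts; external TMS reference, 400 MHz.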
# [6] = Aggregating behavior of compound up to 1 mM by UV-Vis spectroscopic analysis; type: physicochemical
# Summary of the method: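 UV-Vis absorption spectra in H2O over 100–1000 µM; dimerization judged from spectral changes within error margins.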
# Staphylococcus aureus = assay: Photodynamic antibacterial activity against Staphylococcus aureus ATCC 25923 assessed as CFU log reduction at 50 uM irradiated for 5 mins in presence of blueV lamp irradiation at 5.3 J/cm2 and measured after 24 hrs; type: functional
# Summary of the method: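 S. aureus ATCC25923 grown aerobically at 37 °C in Mueller-Hinton broth, pelleted and resuspended in distilled water to OD600 0.6 (~10^8 cells/mL); incubated 1 min with photosensitizer in 96-well plates, irradiated with BlueV source (390–460 nm, 20 mW/cm²) to 5.3 J/cm²; CFU by Miles-Misra on Mueller-Hinton agar after 24 h at 37 °C; log reduction versus untreated control; ≥3 replicates.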
# Escherichia coli [7] = assay: Dark toxicity in Escherichia coli ATCC 25922 assessed as decrease in viable cells at 10 uM; type: organism-based; details: in vivo
# Summary of the method: (§2)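 E. coli ATCC25922 prepared as for phototoxicity (2 h subculture, DPBS resuspension), incubated with photosensitizer at 37 °C, 175 rpm, but kept in foil-wrapped plates without illumination; CFU counted from serial dilutions on Todd-Hewitt/yeast extract agar after overnight 37 °C, compared against untreated, unilluminated control; three biological replicates.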
# Escherichia coli [8] = assay: Photodynamic antibacterial activity against Escherichia coli ATCC 25922 assessed as CFU log reduction irradiated for 1.5 mins in presence of 0.85 J/cm2 and measured after 24 hrs; type: functional; details: ATCC 25922, light or radiation study, read-out: MBC99.9
# Escherichia coli [9] = assay: Photodynamic antibacterial activity against Escherichia coli ATCC 25922 assessed as CFU log reduction at 10 uM irradiated for 2.5 mins in presence of 1.41 J/cm2 and measured after 24 hrs; type: functional
# [10] = Photodegradation of compound in water at 10 uM in presence of LED illumination at 16.9 J/cm'2 for 30 mins by UV/VIS/NIR spectrometer; type: physicochemical; details: read-out: Drug degradation; summary of the method: as §1
# [11] = Half life of compound in water at 10 uM in presence of LED illumination at 9.4 mW/cm'2 by UV/VIS/NIR spectrometer; type: physicochemical; summary of the method: as §1
# [12] = Stability of compound in diluted HCl at 50 uM after 4 hrs by UV-Vis spectrophotometric method; type: physicochemical; details: buffer
# Summary of the method: (§3)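 UV-Vis spectra recorded after 4 h incubation in buffer solutions at different pH values, acidic down to pH 2 and alkaline above pH 10.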
# [13] = Stability of compound in diluted NaOH at 50 uM after 4 hrs by UV-Vis spectrophotometric method; type: physicochemical; summary of the method: as §3
# Escherichia coli [14] = assay: Dark toxicity in Escherichia coli ATCC 25922 assessed as decrease in viable cells at 50 uM relative to control; type: organism-based; details: in vivo; summary of the method: as §2
# Escherichia coli [15] = assay: Photodynamic antibacterial activity against Escherichia coli ATCC 25922 assessed as CFU log reduction irradiated for 5 to 25 mins in presence of LED light at 33.8 J/cm2 and measured after 24 hrs; type: functional; details: ATCC 25922, light or radiation study, read-out: MBC99.9
# Summary of the method: (§4)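 E. coli ATCC25922 grown overnight at 37 °C (175 rpm) in Todd-Hewitt broth + 0.3% yeast extract, diluted to A 0.05, grown 2 h (A600 0.3–0.45), pelleted and resuspended in DPBS; incubated with photosensitizer 5 or 25 min at 37 °C, illuminated with 435 nm LED array (9.4 mW/cm², 33.8 J/cm²) while shaken; serial dilutions plated, CFU counted after overnight 37 °C. Log reduction versus untreated, unilluminated control; ≥3 biological replicates; detection limit 10 CFU/mL.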
# Escherichia coli [16] = assay: Photodynamic antibacterial activity against Escherichia coli ATCC 25922 assessed as CFU log reduction at 10 uM irradiated for 5 to 25 mins in presence of LED light at 33.8 J/cm2 and measured after 24 hrs relative to control; type: functional; summary of the method: as §4
# Escherichia coli [17] = assay: Photodynamic antibacterial activity against Escherichia coli ATCC 25922 assessed as reduction in bacterial burden at 50 uM complexed with PVP in presence of LED irradiation at LED light at 33.8 J/cm2; type: functional, organism-based
# Escherichia coli [18] = assay: Photodynamic antibacterial activity against Escherichia coli ATCC 25922 assessed as CFU log reduction at 100 uM complexed with PVP in presence of LED irradiation at LED light at 33.8 J/cm2 relative to control; type: functional
# [19] = Aggregating behavior of compound at 1 to 2 mM by NMR analysis; type: physicochemical; details: 2000 µM
# Summary of the method: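 1H NMR in D2O at 20, 10, 5, 2 and 1 mM; aggregation judged from signal shifts and multiplet changes in the aromatic region (6.5–8 ppm), referenced to external TMS, 400 MHz.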
smiles,measurement,setting,value
CC(C)=O [ACETONE],Drug metabolism,[1],Metabolite_Detected
Cc1cc(/C=C/C(=O)CC(=O)/C=C/c2ccc(OCCN)c(C)c2)ccc1OCCN.Cl.Cl,"logD at 10 min, 50 µM",[2],-0.8
same,"degraded at 10 min, 10 µM",[3],< 10%
same,Activity,[4],< 1%
same,Stability,[5],Stable
Cl.Cl.Cl.Cl.NCCOc1ccc(/C=C/C(=O)CC(=O)/C=C/c2ccc(OCCN)c(OCCN)c2)cc1OCCN,Activity,[6],Active
same,"logD at 10 min, 50 µM",[2],< -2
same,log reduction,Staphylococcus aureus,5.3 log10 CFU/mL
same,Activity,Escherichia coli [7],Non-Toxic
same,MBC,Escherichia coli [8],10 µM
same,Activity,Escherichia coli [9],>5 deltalog10CFU/ml
same,"degraded at 10 min, 10 µM",[3],< 10%
same,"degraded at 0.5 h, 10 µM",[10],20%
same,half-life at 10 µM,[11],1 h
same,Activity,[4],< 1%
same,Stability,[12],Stable
same,Stability,[13],Unstable
same,Activity,Escherichia coli [14],1 deltalog10CFU/ml
same,MBC,Escherichia coli [15],5 µM
same,Activity,Escherichia coli [16],5 deltalog10CFU/ml
COc1cc(/C=C/C(=O)CC(=O)/C=C/c2ccc(O)c(OC)c2)ccc1O [CURCUMIN],Activity,Escherichia coli [17],inactive
same,Activity,Escherichia coli [18],0.3 deltalog10CFU/ml
Cl.Cl.Cl.Cl.Cl.Cl.NCCOc1cc(/C=C/C(=O)CC(=O)/C=C/c2cc(OCCN)c(OCCN)c(OCCN)c2)cc(OCCN)c1OCCN,"logD at 10 min, 50 µM",[2],< -2
same,"degraded at 10 min, 10 µM",[3],< 10%
same,Activity,[4],< 1%
COc1cc(C=O)ccc1O [VANILLIN],Drug metabolism,[1],Metabolite_Detected
Cl.Cl.NCCCOc1ccc(/C=C/C(=O)CC(=O)/C=C/c2ccc(OCCCN)c(OCc3ccccc3)c2)cc1OCc1ccccc1,"logD at 10 min, 50 µM",[2],-0.6
same,"degraded at 10 min, 10 µM",[3],< 10%
same,Activity,[4],< 1%
Cl.Cl.NCCOc1ccc(/C=C/C(=O)CC(=O)/C=C/c2ccc(OCCN)cc2)cc1,"logD at 10 min, 50 µM",[2],-0.9
same,"degraded at 10 min, 10 µM",[3],< 10%
same,Activity,[4],< 1%
COc1cc(OCCN)ccc1/C=C/C(=O)CC(=O)/C=C/c1ccc(OCCN)cc1OC.Cl.Cl,"logD at 10 min, 50 µM",[2],-1.1
same,"degraded at 10 min, 10 µM",[3],< 10%
same,Activity,[4],< 1%
COc1cc(/C=C/C(=O)CC(=O)/C=C/c2ccc(OCCN)c(OC)c2)ccc1OCCN.Cl.Cl,"logD at 10 min, 50 µM",[2],-1.2
same,Activity,[19],Active
same,log reduction,Staphylococcus aureus,5.2 log10 CFU/mL
same,Activity,Escherichia coli [7],Non-Toxic
same,"degraded at 10 min, 10 µM",[3],< 10%
same,Activity,[4],< 1%
same,Stability,[12],Stable
same,Stability,[13],Unstable
same,Activity,Escherichia coli [14],0.5 deltalog10CFU/ml
COc1cc(/C=C/C(=O)CC(=O)/C=C/c2ccc(OCCOCCN)c(OC)c2)ccc1OCCOCCN.Cl.Cl,"logD at 10 min, 50 µM",[2],-1.6
same,"degraded at 10 min, 10 µM",[3],< 10%
same,Activity,[4],< 1%
